In data set [1] the test system is MCF7. The experiment in a line: Cytotoxicity against human MCF7 cells assessed as cell growth inhibition after 72 hrs by MTT assay. As to conditions: MCF7, 72 h. It is filed as functional, cell-based. In outline: (§1)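 MTT growth assay in human cancer lines (MCF-7, HepG2, BGC-823, HeLa, A549), 72 h after treatment; 5-fluorouracil as reference. IC50 (μg/mL) taken as concentration giving 50% growth inhibition versus untreated control.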
(Tetrazolium assays rely on reduction of a dye to a coloured formazan, in cell work by metabolically active cells.)

Data set [2] concerns HeLa. Description: Cytotoxicity against human HeLa cells assessed as cell growth inhibition after 72 hrs by MTT assay. The format is functional, cell-based. In outline:
as §1

Data set [3] has as its system HepG2. Description: Cytotoxicity against human HepG2 cells assessed as cell growth inhibition after 72 hrs by MTT assay. The format is functional, cell-based. Conditions: HepG2, 72 h. In a few lines: as §1
Data set [4] can be described thus: Cytotoxicity against human BCG823 cells assessed as cell growth inhibition after 72 hrs by MTT assay. The format is functional, cell-based. As to conditions: BCG823, 72 h. In outline:
as §1

In data set [5] the test system is A549. The experiment in a line: Cytotoxicity against human A549 cells assessed as cell growth inhibition after 72 hrs by MTT assay. Conditions: A549, 72 h. The format is functional, cell-based. In a few lines:
as §1

The test system of data set [6] is MCF7. The experiment in a line: Cytotoxicity against human MCF7 cells assessed as cell growth inhibition at 20 ug/ml after 72 hrs by MTT assay. The format is functional. As to conditions: MCF7, 72 h, read-out: GI.
Data set [7] relates to HeLa. The experiment in a line: Cytotoxicity against human HeLa cells assessed as cell growth inhibition at 20 ug/ml after 72 hrs by MTT assay. It is filed as functional. As to conditions: read-out: GI.
The test system of data set [8] is HepG2. Description: Cytotoxicity against human HepG2 cells assessed as cell growth inhibition at 20 ug/ml after 72 hrs by MTT assay. The format is functional. As to conditions: HepG2, 72 h, read-out: GI.
A short description of data set [9]: Cytotoxicity against human BCG823 cells assessed as cell growth inhibition at 20 ug/ml after 72 hrs by MTT assay. As to conditions: BCG823, 72 h, read-out: GI. The format is functional.
The subject of data set [10] is A549. Description: Cytotoxicity against human A549 cells assessed as cell growth inhibition at 20 ug/ml after 72 hrs by MTT assay. The format is functional. As to conditions: A549, 72 h, read-out: GI.
Data set [11] relates to MCF-7, HepG2, BGC-823, HeLa, A549 cancer cell lines (Homo sapiens). Description: Cytotoxicity against human MCF-7, HepG2, BGC-823, HeLa and A549 cells assessed as cell growth inhibition at 20 ug/ml after 72 hrs by MTT assay. As to conditions: read-out: GI.
Data set [12] is described as follows: Cytotoxicity against human HL7702 cells assessed as cell growth inhibition after 72 hrs by MTT assay. The format is cell-based. Conditions: L02, 72 h.

Molecules are shown by their SMILES. In brackets after ≈: the same amount, converted by molar mass.

For 18 molecules, IC50, inhibition of growth and inhibition results are on record in ChEMBL document CHEMBL3813688, “Synthesis, antitumor activity and mechanism of action of novel 1,3-thiazole derivatives containing hydrazide-hydrazone and carboxamide moiety” (Bioorg Med Chem Lett, 2016).

In general, IC50 refers to the midpoint of a concentration-inhibition curve. For the molecule `CNc1nc(C(F)(F)F)c(C(=O)N/N=C/c2cc(C(F)(F)F)cc(C(F)(F)F)c2)s1`, the IC50 (in the data set with MCF7 [1]; in the data set on HeLa [2]; in the data set on HepG2 [3]; in data set [4]; in the data set with A549 [5]) was greater than 100 µg/mL each time. For the same molecule, the inhibition of growth at 20 µg/mL (with MCF7 [6]; in the data set with HeLa [7]; in the data set on HepG2 [8]; in [9]; in the data set with A549 [10]) was less than 30% each time. Further, in data set [11], the inhibition at 72 h, 20 ug/ml is less than 30%.
Turning to `CNc1nc(C)c(C(=O)N/N=C/c2ccc(C(F)(F)F)cc2)s1`, the IC50 (in the data set on MCF7 [1]; in the data set on HeLa [2]; in the data set with HepG2 [3]; in data set [4]; with A549 [5]) was greater than 100 µg/mL throughout. Moreover, the inhibition of growth at 20 µg/mL (in the data set with MCF7 [6]; in the data set on HeLa [7]; in the data set with HepG2 [8]; in data set [9]; in the data set with A549 [10]) was less than 30% each time. Further, the inhibition at 72 h, 20 ug/ml in data set [11] is less than 30%.
As for `CN(C(=O)NC(=O)c1ccc(F)c(F)c1)c1nc(C(F)(F)F)c(C(=O)N/N=C/c2ccc(C(F)(F)F)cc2)s1`, the IC50 in the data set with MCF7 [1] is 5.93 µg/mL (≈ 10.2 µM); in the data set with HeLa [2] it was 5.1 µg/mL (≈ 8.8 µM); in the data set on HepG2 [3], 6.26 µg/mL (≈ 10.8 µM); in data set [4], 3.85 µg/mL (≈ 6.64 µM); in the data set with A549 [5] it was 6.07 µg/mL (≈ 10.5 µM); in [12], 13.2 µg/mL (≈ 22.9 µM).
For the molecule `CN(C(=O)NC(=O)c1ccc(F)c(F)c1)c1nc(C(F)(F)F)c(C(=O)N/N=C/c2cccc(C(F)(F)F)c2)s1`, the IC50 came out at 4.15 µg/mL (≈ 7.16 µM) in the data set with MCF7 [1]; 4.21 µg/mL (≈ 7.27 µM) with HeLa [2]; 5.6 µg/mL (≈ 9.66 µM) in the data set on HepG2 [3]; 4.46 µg/mL (≈ 7.7 µM) in [4]; 6.52 µg/mL (≈ 11.3 µM) in the data set on A549 [5]; 23.5 µg/mL (≈ 40.5 µM) in data set [12].
For the molecule `CN(C(=O)NC(=O)c1ccc(C(F)(F)F)cc1)c1nc(C(F)(F)F)c(C(=O)N/N=C/c2cccc(C(F)(F)F)c2)s1`, the IC50 in the data set on MCF7 [1] was found to be 8.95 µg/mL (≈ 14.6 µM); with HeLa [2], 6.2 µg/mL (≈ 10.1 µM); in the data set on HepG2 [3] it was 7.95 µg/mL (≈ 13 µM); in data set [4] it was 1.84 µg/mL (≈ 3.01 µM); in the data set with A549 [5] it was 6.66 µg/mL (≈ 10.9 µM); in [12] it was 18 µg/mL (≈ 29.4 µM).
For the molecule `CNc1nc(C)c(C(=O)N/N=C/c2cccc(C(F)(F)F)c2)s1`, the IC50 (in the data set with MCF7 [1]; with HeLa [2]; in the data set with HepG2 [3]; in data set [4]; in the data set with A549 [5]) was greater than 100 µg/mL in each case. Further, the inhibition of growth at 20 µg/mL (with MCF7 [6]; with HeLa [7]; in the data set on HepG2 [8]; in [9]; in the data set with A549 [10]) was less than 30% throughout. The inhibition at 72 h, 20 ug/ml in [11] was less than 30%.
Consider `O=c1[nH]cc(F)c(=O)[nH]1` [FLUOROURACIL], for which the IC50 in the data set with MCF7 [1] was 10.8 µg/mL (≈ 83 µM); in the data set with HeLa [2] it was 10.7 µg/mL (≈ 82.4 µM); in data set [4], 10.9 µg/mL (≈ 83.7 µM); in the data set on A549 [5], 10.5 µg/mL (≈ 80.7 µM); in [12], 14.5 µg/mL (≈ 112 µM).
On to `CN(C(=O)NC(=O)c1ccc(F)c(F)c1)c1nc(C(F)(F)F)c(C(=O)N/N=C/c2cc(C(F)(F)F)cc(C(F)(F)F)c2)s1`, for which the IC50 with MCF7 [1] came to 2.61 µg/mL (≈ 4.03 µM); in the data set on HeLa [2], 4.45 µg/mL (≈ 6.87 µM); with HepG2 [3], 5.47 µg/mL (≈ 8.45 µM); in data set [4] it was 3.51 µg/mL (≈ 5.42 µM); with A549 [5], 5.47 µg/mL (≈ 8.45 µM); in data set [12], 20.1 µg/mL (≈ 31 µM).
Consider `CNc1nc(C(F)(F)F)c(C(=O)N/N=C/c2cccc(C(F)(F)F)c2)s1`, for which the IC50 (in the data set on MCF7 [1]; with HeLa [2]; with HepG2 [3]; in [4]; with A549 [5]) was greater than 100 µg/mL each time. The inhibition of growth at 20 µg/mL (in the data set with MCF7 [6]; in the data set on HeLa [7]; in the data set on HepG2 [8]; in data set [9]; in the data set with A549 [10]) was less than 30% in each case. In data set [11], the inhibition at 72 h, 20 ug/ml is less than 30%.
As for `CNc1nc(C(F)(F)F)c(C(=O)N/N=C/c2ccccc2C(F)(F)F)s1`, the IC50 (in the data set with MCF7 [1]; with HeLa [2]; in the data set with HepG2 [3]; in data set [4]; with A549 [5]) was greater than 100 µg/mL each time. For the same molecule, the inhibition of growth at 20 µg/mL (with MCF7 [6]; in the data set with HeLa [7]; with HepG2 [8]; in data set [9]; in the data set with A549 [10]) was less than 30% in each case. In data set [11], the inhibition at 72 h, 20 ug/ml is less than 30%.
Turning to `CNc1nc(C)c(C(=O)N/N=C/c2cc(C(F)(F)F)cc(C(F)(F)F)c2)s1`, the IC50 (in the data set with MCF7 [1]; with HeLa [2]; with HepG2 [3]; in data set [4]; with A549 [5]) was greater than 100 µg/mL in each case. In addition, the inhibition of growth at 20 µg/mL (in the data set with MCF7 [6]; with HeLa [7]; in the data set on HepG2 [8]; in data set [9]; with A549 [10]) was less than 30% in each case. Besides, the inhibition at 72 h, 20 ug/ml in data set [11] is less than 30%.
On to `CNc1nc(C)c(C(=O)N/N=C/c2ccccc2C(F)(F)F)s1`, for which the IC50 (in the data set on MCF7 [1]; in the data set on HeLa [2]; with HepG2 [3]; in [4]; in the data set on A549 [5]) was greater than 100 µg/mL in each case. The inhibition of growth at 20 µg/mL (in the data set on MCF7 [6]; with HeLa [7]; in the data set with HepG2 [8]; in data set [9]; in the data set on A549 [10]) was less than 30% each time. The inhibition at 72 h, 20 ug/ml in data set [11] was less than 30%.
Regarding `CCOC(=O)c1sc(NC)nc1C`, the inhibition of growth at 20 µg/mL (in the data set with MCF7 [6]; in the data set on HeLa [7]; with HepG2 [8]; in [9]; in the data set with A549 [10]) was less than 10% throughout. Further, the inhibition at 72 h, 20 ug/ml in [11] was less than 10%.
Regarding `CCOC(=O)c1sc(NC)nc1C(F)(F)F`, the inhibition of growth at 20 µg/mL (in the data set with MCF7 [6]; in the data set with HeLa [7]; with HepG2 [8]; in [9]; in the data set on A549 [10]) was less than 10% in each case. The inhibition at 72 h, 20 ug/ml in data set [11] was less than 10%.
As for `CN(C(=O)NC(=O)c1ccc(Cl)cc1Cl)c1nc(C(F)(F)F)c(C(=O)N/N=C/c2cc(C(F)(F)F)cc(C(F)(F)F)c2)s1`, the IC50 (in the data set on MCF7 [1]; with HeLa [2]; with HepG2 [3]; in [4]; in the data set on A549 [5]) was greater than 100 µg/mL throughout.
As to `CNc1nc(C(F)(F)F)c(C(=O)N/N=C/c2ccc(C(F)(F)F)cc2)s1`, the IC50 (in the data set on MCF7 [1]; in the data set on HeLa [2]; in the data set with HepG2 [3]; in data set [4]; with A549 [5]) was greater than 100 µg/mL in each case. The inhibition of growth at 20 µg/mL (in the data set on MCF7 [6]; with HeLa [7]; in the data set with HepG2 [8]; in data set [9]; in the data set with A549 [10]) was less than 30% throughout. Further, the inhibition at 72 h, 20 ug/ml in [11] was less than 30%.
For the molecule `CN(C(=O)NC(=O)c1c(F)cccc1F)c1nc(C(F)(F)F)c(C(=O)N/N=C/c2cccc(C(F)(F)F)c2)s1`, the IC50 is 21.8 µg/mL (≈ 37.6 µM) in the data set on MCF7 [1]; 21.6 µg/mL (≈ 37.3 µM) in the data set with HeLa [2]; 27.9 µg/mL (≈ 48.1 µM) with HepG2 [3]; 25.9 µg/mL (≈ 44.6 µM) in data set [4]; 27.6 µg/mL (≈ 47.6 µM) in the data set with A549 [5].
The like results for `CN(C(=O)NC(=O)c1ccc(C(F)(F)F)cc1)c1nc(C(F)(F)F)c(C(=O)N/N=C/c2ccc(C(F)(F)F)cc2)s1` were, in that order, greater than 100 µg/mL, greater than 100 µg/mL, greater than 100 µg/mL, greater than 100 µg/mL and greater than 100 µg/mL.
